Results from ChEMBL document CHEMBL1921778, “Rational design and synthesis of aminopiperazinones as β-secretase (BACE) inhibitors” (Bioorg Med Chem Lett, 2011).
Activity calls are given as the source filed them. The rule behind the calls is not given here.

Columns and labels:
[1] = Dissociation constant, pKa of the compound; type: physicochemical
Beta-secretase 1 [2] = molecular target: T1, Beta-secretase 1 (Homo sapiens, UniProt P56817); test: Inhibition of human recombinant BACE1 using fluorescent Mca-Ser-Glu-Val-Asn-Leu-Asp-Ala-Glu-Phe-Lys(Dnp)-OH peptide as substrate after 1 hr by spectroflurorimeter analysis
T1 sequence (P56817 whole entry): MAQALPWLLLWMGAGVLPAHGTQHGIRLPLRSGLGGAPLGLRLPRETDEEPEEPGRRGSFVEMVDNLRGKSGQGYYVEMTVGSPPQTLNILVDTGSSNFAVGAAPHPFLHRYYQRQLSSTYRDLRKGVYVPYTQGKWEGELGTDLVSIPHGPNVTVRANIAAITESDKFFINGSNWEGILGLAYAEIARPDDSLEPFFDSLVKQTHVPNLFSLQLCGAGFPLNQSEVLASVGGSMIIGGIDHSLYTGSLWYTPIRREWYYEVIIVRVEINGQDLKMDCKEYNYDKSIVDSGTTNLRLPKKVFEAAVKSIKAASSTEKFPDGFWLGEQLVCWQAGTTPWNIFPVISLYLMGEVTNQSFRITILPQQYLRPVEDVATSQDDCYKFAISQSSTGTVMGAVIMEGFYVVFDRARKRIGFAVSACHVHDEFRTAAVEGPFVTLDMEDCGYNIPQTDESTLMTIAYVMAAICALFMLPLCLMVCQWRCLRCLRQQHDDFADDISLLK

Beta-secretase 1 [3] = molecular target: T1, Beta-secretase 1; test: Inhibition of human BACE1-mediated amyloid beta 42 secretion in human SKNBE2 cells expressing human APP695 after 18 hrs by sandwich alphalisa assay; type: cell-based
Beta-secretase 1 [4] = molecular target: T1, Beta-secretase 1; test: Inhibition of human BACE1-mediated amyloid beta TOT secretion in human SKNBE2 cells expressing human APP695 after 18 hrs by sandwich alphalisa assay; type: cell-based
Method in brief: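 SKNBE2 human neuroblastoma cells expressing wild-type hAPP695 exposed to diluted compound for 18 h; secreted AβTOT in medium quantified by sandwich AlphaLISA using biotinylated AbN/25 on streptavidin beads and 4G8 detection antibody.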

Mus musculus [5] = test: Antialzheimer activity in CD1 mouse brain assessed as reduction of amyloid beta TOT production at 30 mg/kg, sc after 1 hr using fluorogenic peroxidase as substrate by ELISA; type: functional; design: scale not given: the % may be the effect or the level left; conditions: route subcutaneous
Method in brief: (§1)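 Male CD1 mice (22-28 g), fasted overnight, given single subcutaneous dose in 20% hydroxypropyl β-cyclodextrin; vehicle/untreated controls. Soluble AβTOT by sandwich ELISA (capture JRF/rAb/2, biotinylated 4G8), Aβ1-40 standards 10000–0.3 pg/ml, overnight 4 °C, QuantaBlu fluorogenic read-out.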

[6] = Plasma concentration in mouse at 30 mg/kg, sc after 1 hr; type: ADME, organism-based; design: dose 30 mg/kg, route subcutaneous
Method in brief: (§2)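 Mice dosed subcutaneously; brain and plasma drug levels measured at 1, 2 and 4 h post-dose, brain in ng/g, plasma in ng/ml.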

[7] = Plasma concentration in mouse at 30 mg/kg, sc after 2 hrs; type: ADME, organism-based; design: dose 30 mg/kg, route subcutaneous; method in brief: as §2
[8] = Plasma concentration in mouse at 30 mg/kg, sc after 4 hrs; type: ADME, organism-based; design: dose 30 mg/kg, route subcutaneous; method in brief: as §2
[9] = Drug uptake in mouse brain at 30 mg/kg, sc after 1 hr; type: ADME, organism-based; design: dose 30 mg/kg, route subcutaneous; conditions: read-out: Drug uptake; method in brief: as §2
[10] = Drug uptake in mouse brain at 30 mg/kg, sc after 2 hrs; type: ADME, organism-based; design: dose 30 mg/kg, route subcutaneous; conditions: read-out: Drug uptake; method in brief: as §2
[11] = Drug uptake in mouse brain at 30 mg/kg, sc after 4 hrs; type: ADME, organism-based; design: dose 30 mg/kg, route subcutaneous; conditions: read-out: Drug uptake; method in brief: as §2
Mus musculus [12] = test: Antialzheimer activity in CD1 mouse brain assessed as reduction of amyloid beta TOT production at 30 mg/kg, sc after 2 hrs using fluorogenic peroxidase as substrate by ELISA; type: functional, organism-based; design: dose 30 mg/kg; method in brief: as §1
Mus musculus [13] = test: Antialzheimer activity in CD1 mouse brain assessed as reduction of amyloid beta TOT production at 30 mg/kg, sc after 4 hrs using fluorogenic peroxidase as substrate by ELISA; type: functional, organism-based; design: dose 30 mg/kg; method in brief: as §1
[14] = Plasma concentration in mouse at 60 mg/kg, sc after 2 hrs; type: ADME, organism-based; design: dose 60 mg/kg, route subcutaneous; method in brief: as §2
[15] = Plasma concentration in mouse at 60 mg/kg, sc after 4 hrs; type: ADME, organism-based; design: dose 60 mg/kg, route subcutaneous; method in brief: as §2
[16] = Drug uptake in mouse brain at 60 mg/kg, sc after 1 hr; type: ADME, organism-based; design: dose 60 mg/kg, route subcutaneous; conditions: read-out: Drug uptake; method in brief: as §2
[17] = Drug uptake in mouse brain at 60 mg/kg, sc after 2 hrs; type: ADME, organism-based; design: dose 60 mg/kg, route subcutaneous; conditions: read-out: Drug uptake; method in brief: as §2
[18] = Drug uptake in mouse brain at 60 mg/kg, sc after 4 hrs; type: ADME, organism-based; design: dose 60 mg/kg, route subcutaneous; conditions: read-out: Drug uptake; method in brief: as §2
Mus musculus [19] = test: Antialzheimer activity in CD1 mouse brain assessed as reduction of amyloid beta TOT production at 60 mg/kg, sc after 1 hr using fluorogenic peroxidase as substrate by ELISA; type: functional; design: scale not given: the % may be the effect or the level left; conditions: route subcutaneous; method in brief: as §1
Mus musculus [20] = test: Antialzheimer activity in CD1 mouse brain assessed as reduction of amyloid beta TOT production at 60 mg/kg, sc after 2 hrs using fluorogenic peroxidase as substrate by ELISA; type: functional; design: scale not given: the % may be the effect or the level left; conditions: route subcutaneous; method in brief: as §1
Mus musculus [21] = test: Antialzheimer activity in CD1 mouse brain assessed as reduction of amyloid beta TOT production at 60 mg/kg, sc after 4 hrs using fluorogenic peroxidase as substrate by ELISA; type: functional; design: scale not given: the % may be the effect or the level left; conditions: route subcutaneous; method in brief: as §1
[22] = Plasma concentration in mouse at 60 mg/kg, sc after 1 hr; type: ADME, organism-based; design: dose 60 mg/kg, route subcutaneous; method in brief: as §2

| pKa [1] | IC50 (Beta-secretase 1 [2]) [µM] | IC50 (Beta-secretase 1 [3]) [µM] | IC50 (Beta-secretase 1 [4]) [µM] | SMILES | other results |
| --- | --- | --- | --- | --- | --- |
| 7.6 | > 30 | > 10 | > 10 | CN1CC(C)(c2cccc(NC(=O)c3ccc(Cl)cn3)c2)N=C(N)C1=O (single isomer, unassigned; enantiomer 1) |  |
| < 8 |  |  |  | CN1CC(C)(c2cc(NC(=O)c3ccc(Cl)cn3)ccc2F)N=C(N)C1=O (single isomer, unassigned; enantiomer 1) |  |
|  | 0.295 | 0.083 | 0.085 | CN1CC(C)(c2cccc(NC(=O)c3ccc(Cl)cn3)c2)N=C(N)C1=O (single isomer, unassigned; enantiomer 2) |  |

The next lines start with the compound.

| SMILES | pKa [1] | IC50 (Beta-secretase 1 [2]) [µM] | IC50 (Beta-secretase 1 [3]) [µM] | IC50 (Beta-secretase 1 [4]) [µM] | other results |
| --- | --- | --- | --- | --- | --- |
| CN1CC(N)=N[C@@](C)(c2cccc(NC(=O)c3ccc(Cl)cn3)c2)C1=O | < 8 |  |  |  |  |
| CN1CC(N)=N[C@](C)(c2cccc(NC(=O)c3ccc(Cl)cn3)c2)C1=O | < 8 |  |  |  |  |
| CN1CC(N)=NC(C)(c2cccc(NC(=O)c3ccc(C#N)cn3)c2)C1=O (stereo not given) | < 8 | 0.813 | 0.186 | 0.151 |  |
| CN1CC(N)=NC(C)(c2cccc(NC(=O)c3ccc(C(F)(F)F)cn3)c2)C1=O (stereo not given) | < 8 | 1.38 | 0.068 | 0.079 |  |
| Cc1cnc(C(=O)Nc2cccc(C3(C)N=C(N)CN(C)C3=O)c2)cn1 (stereo not given) | < 8 | 7.08 | 1.26 | 1.15 |  |
| CN1CC(C)(c2cccc(NC(=O)c3ccc(Cl)cn3)c2)N=C(N)C1=O (racemic) [listing 1 of 2 here] |  | 0.55 | 0.115 | 0.107 | Activity (Mus musculus [5]): 34%; concentration at 1 h [6]: 0.993 µg/mL; concentration at 2 h [7]: 0.461 µg/mL; concentration at 4 h [8]: 0.2 µg/mL; concentration at 1 h [9]: 614 ng/g; concentration at 2 h [10]: 157 ng/g; concentration at 4 h [11]: 20.5 ng/g |
| CN1CC(N)=NC(C)(c2cccc(NC(=O)c3ccc(Cl)cn3)c2)C1=O (racemic) | 7.8 |  |  |  | concentration at 1 h [6]: 4.63 µg/mL; concentration at 2 h [7]: 1.71 µg/mL; concentration at 4 h [8]: 0.439 µg/mL; concentration at 1 h [9]: 184 ng/g; concentration at 2 h [10]: 123 ng/g; concentration at 4 h [11]: 90 ng/g |
| CN1CC(C)(c2cccc(NC(=O)c3ccc(Cl)cn3)c2)N=C(N)C1=O (racemic) [listing 2 of 2 here] |  |  |  |  | Activity (Mus musculus [12]): inactive; Activity (Mus musculus [13]): inactive |
| CN1CC(C)(c2cc(NC(=O)c3ccc(Cl)cn3)ccc2F)N=C(N)C1=O (single isomer, unassigned; enantiomer 2) |  |  |  |  | concentration at 2 h [14]: 2.46 µg/mL; concentration at 4 h [15]: 0.27 µg/mL; concentration at 1 h [16]: 8080 ng/g; concentration at 2 h [17]: 3340 ng/g; concentration at 4 h [18]: 347 ng/g; Activity (Mus musculus [19]): 48%; Activity (Mus musculus [20]): 67%; Activity (Mus musculus [21]): 73%; concentration at 1 h [22]: 7.15 µg/mL |
